22 molecules from ChEMBL document CHEMBL1132599, “Bisquaternary ligands of the common allosteric site of M2 acetylcholine receptors: search for the minimum essential distances between the pharmacophoric elements” (J Med Chem, 1999) can be followed below.

Data set [1] in a line: Half life (t1/2) value of the compound. Format: ADME. In a few lines:
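Chemical hydrolysis followed by UV spectroscopy for 24 h at 20 °C in TRIS-HCl–Mg buffer (3.6 mM MgHPO4, 50 mM TRIS, pH 7.3); half-life of the compound reported in hours.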

Data set [2] concerns the target T1, Muscarinic acetylcholine receptor M2 (Sus scrofa, UniProt P06199).
T1 sequence (P06199 whole entry): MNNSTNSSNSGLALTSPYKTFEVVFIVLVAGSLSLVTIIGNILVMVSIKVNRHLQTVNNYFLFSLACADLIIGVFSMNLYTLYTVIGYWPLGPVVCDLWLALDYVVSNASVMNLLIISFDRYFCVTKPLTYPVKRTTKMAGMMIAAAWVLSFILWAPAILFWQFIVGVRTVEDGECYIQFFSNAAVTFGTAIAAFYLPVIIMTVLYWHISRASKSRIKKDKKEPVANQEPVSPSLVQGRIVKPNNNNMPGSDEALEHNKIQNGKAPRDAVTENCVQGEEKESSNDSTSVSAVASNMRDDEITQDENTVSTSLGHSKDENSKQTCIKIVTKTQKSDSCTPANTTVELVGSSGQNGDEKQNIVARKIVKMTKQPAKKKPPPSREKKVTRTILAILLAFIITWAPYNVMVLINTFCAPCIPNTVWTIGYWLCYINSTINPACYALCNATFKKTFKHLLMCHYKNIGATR
Briefly: Allosteric potency against the dissociation of radioligand [3H]N-methylscopolamine from the porcine cardiac Muscarinic acetylcholine receptor M2. In a few lines: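 Porcine ventricular membranes: homogenized in 0.32 M sucrose, spun at 300g then 80000g, resuspended in 50 mM Tris-HCl pH 7.4. Labeled with 0.2 nM [3H]NMS for 30 min in 2.6 mM MgHPO4/45 mM Tris-HCl, pH 7.3, 37 °C. Dissociation started with 1 µM atropine plus modulator, sampled up to 2 h (some two-point, 0 and 4 min), then filtered and counted. EC50 is the concentration halving monoexponential k-1 (4–6 concentrations).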

The structures appear in SMILES notation.

In data set [1], `C[N+](C)(CCCC[N+](C)(C)CCCN1C(=O)c2ccccc2C1=O)CCCN1C(=O)c2ccccc2C1=O.[Br-].[Br-]` showed a half-life of 14 h. Also, in data set [2], it took 2690 nM to reach a half-maximal effect (EC50). In data set [2], `O=C1c2ccccc2C(=O)N1CCCC[n+]1ccc(CCCc2cc[n+](CCCCN3C(=O)c4ccccc4C3=O)cc2)cc1` returned an EC50 of 630 nM. `C[N+](C)(CCCCC[N+](C)(C)CCCN1C(=O)c2ccccc2C1=O)CCCN1C(=O)c2ccccc2C1=O.[Br-].[Br-]`: in data set [1], the half-life was 17.4 h. The molecule also had an EC50 in data set [2] of 1390 nM. In data set [1], `C[N+](C)(CCCCCCC[N+](C)(C)CCCN1C(=O)c2ccccc2C1=O)CCCN1C(=O)c2ccccc2C1=O.[Br-].[Br-]` had a half-life of 16.4 h. In addition, the midpoint of the response in data set [2], the EC50, lay at 370 nM. Take `C[N+](C)(CCCCCCCC[N+](C)(C)CCCN1C(=O)c2ccccc2C1=O)CCCN1C(=O)c2ccccc2C1=O.[Br-].[Br-]`: the half-life in data set [1] is 35.2 h. For the same molecule, it took 570 nM to reach a half-maximal effect in data set [2] (EC50). The molecule `O=C1c2ccccc2C(=O)N1C[n+]1ccc(CCCc2cc[n+](CN3C(=O)c4ccccc4C3=O)cc2)cc1` showed a concentration giving a half-maximal response (EC50) in data set [2] of 50800 nM. In turn, `O=C1c2ccccc2C(=O)N1CO/N=C/c1cc[n+](CCC[n+]2ccc(/C=N/OCN3C(=O)c4ccccc4C3=O)cc2)cc1` displayed a half-maximal effective concentration (EC50) in data set [2] of 510 nM. In data set [2], `O=C1c2ccccc2C(=O)N1CCCO/N=C/c1cc[n+](CCC[n+]2ccc(/C=N/OCCCN3C(=O)c4ccccc4C3=O)cc2)cc1` displayed a half-maximal effective concentration (EC50) of 520 nM.

Take `O=C1c2ccccc2C(=O)N1CCCO/N=C/c1cc[n+](CCCCCC[n+]2ccc(/C=N/OCCCN3C(=O)c4ccccc4C3=O)cc2)cc1`: in data set [2], the 50% effective concentration (EC50) is 450 nM. Turning to `O=C1c2ccccc2C(=O)N1CCCO/N=C/c1cc[n+](CCCC[n+]2ccc(/C=N/OCCCN3C(=O)c4ccccc4C3=O)cc2)cc1`, the concentration for a half-maximal effect (EC50) in data set [2] was found to be 350 nM. The molecule `C[N+](C)(CCCN1C(=O)c2ccccc2C1=O)CCCN1C(=O)c2ccccc2C1=O` displayed an EC50 in data set [2] of 8820 nM. In data set [2], `O=C1c2ccccc2C(=O)N1CO/N=C/c1cc[n+](CCCC[n+]2ccc(/C=N/OCN3C(=O)c4ccccc4C3=O)cc2)cc1` registered an EC50 of 1900 nM. With `O=C1c2ccccc2C(=O)N1CO/N=C/c1cc[n+](CCCCCC[n+]2ccc(/C=N/OCN3C(=O)c4ccccc4C3=O)cc2)cc1`, the response in data set [2] was half-maximal at 1400 nM (EC50). For the molecule `O=C1c2ccccc2C(=O)N1CCC[n+]1ccc(CCc2cc[n+](CCCN3C(=O)c4ccccc4C3=O)cc2)cc1`, in data set [2], a half-maximal response (EC50) required 2340 nM.

As to `C[N+](C)(CCCCCC[N+](C)(C)CCCN1C(=O)c2ccccc2C1=O)CCCN1C(=O)c2ccccc2C1=O.[Br-].[Br-]`, in data set [1], the half-life was 18 h. The molecule also returned a half-maximal effective concentration (EC50) in data set [2] of 1440 nM. As to `C[N+](C)(CCCCCCCCCC[N+](C)(C)CCCN1C(=O)c2ccccc2C1=O)CCCN1C(=O)c2ccccc2C1=O.[Br-].[Br-]`, the half-life in data set [1] is 19.3 h. This molecule also registered a concentration for a half-maximal effect (EC50) in data set [2] of 530 nM.

With `O=C1c2ccccc2C(=O)N1CC[n+]1ccc(CCCc2cc[n+](CCN3C(=O)c4ccccc4C3=O)cc2)cc1`, in data set [2], the EC50 came out at 3490 nM. Still for that read-out and setting: the figure for `O=C1c2ccccc2C(=O)N1CCCC[n+]1ccc(CCc2cc[n+](CCCCN3C(=O)c4ccccc4C3=O)cc2)cc1` is 470 nM. On to `C[N+](C)(CCCN1C(=O)c2ccccc2C1=O)CCC[N+](C)(C)CCCN1C(=O)c2ccccc2C1=O.[Br-].[Br-]`, for which the half-life in data set [1] is 14.5 h. In addition, the midpoint of the response in data set [2], the EC50, lay at 3800 nM. In data set [2], `O=C1c2ccccc2C(=O)N1CCCO/N=C/c1cc[n+](CCCCC[n+]2ccc(/C=N/OCCCN3C(=O)c4ccccc4C3=O)cc2)cc1` had an EC50 of 510 nM. As for `O=C1c2ccccc2C(=O)N1CCC[n+]1ccc(CCCc2cc[n+](CCCN3C(=O)c4ccccc4C3=O)cc2)cc1`, the 50% effective concentration (EC50) in data set [2] stood at 4870 nM.

Take `O=C1c2ccccc2C(=O)N1CCCC[n+]1ccc(-c2cc[n+](CCCCN3C(=O)c4ccccc4C3=O)cc2)cc1`: the response in data set [2] was half-maximal at 4650 nM (EC50).
